What was measured:
Mus musculus [1] = experiment: Evaluated for the radiotracer concentration in cerebellum of mouse brain, 4 hr after intravenous injection; assay type: functional, organism-based
How it was run: (§1)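 Female CD-1 mice (18–27 g; n = 4 or 5 per tracer) were given the tracer by tail-vein injection under ether anesthesia. Doses were 7.2–10.8 μCi of the 125I-labeled tracer or 5.0 μCi of the 3H-labeled tracer. Mice were killed 4 h later. Tissues were excised, weighed, and counted by gamma or liquid-scintillation counting. Values are % injected dose/g, or % dose in whole brain, normalized to a 25 g mouse.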

Mus musculus [2] = experiment: Evaluated for the radiotracer concentration in striatum of mouse brain, 4 hr after intravenous injection; assay type: functional, organism-based; how it was run: as §1
Mus musculus [3] = experiment: Evaluated for the radiotracer concentration in cerebral cortex of mouse brain, 4 hr after intravenous injection; assay type: functional, organism-based; how it was run: as §1
Mus musculus [4] = species: Mus musculus; experiment: Percentage dose injected in the whole brain of mouse was determined.; assay type: functional; how it was run: as §1
[5] = tested as the 125I-labelled form

OC1Cc2cccc(I)c2CC1N1CCC(c2ccccc2)CC1 (racemic) showed a Dose/g (Mus musculus [1]; [5]) of 0.2%, a Dose/g (Mus musculus [2]; [5]) of 3.29% and a Dose/g (Mus musculus [3]; [5]) of 1.17%.
In the case of OC1Cc2cccc([125I])c2CC1N1CCC(c2ccccc2)CC1 (racemic), the Dose (Mus musculus [4]) is reported as 0.56%.
Compound [3H]OC1CCCCC1N1CCC(c2ccccc2)CC1 (stereo unspecified) has a Dose (Mus musculus [4]) of 0.24%.
Work on O[C@H]1Cc2cccc(I)c2C[C@@H]1N1CCC(c2ccccc2)CC1 yielded a Dose/g (Mus musculus [1]; [5]) of 0.06%, a Dose/g (Mus musculus [2]; [5]) of 0.26% and a Dose/g (Mus musculus [3]; [5]) of 0.12%.
With O[C@@H]1Cc2cccc(I)c2C[C@H]1N1CCC(c2ccccc2)CC1 the Dose/g (Mus musculus [1]) was 0.23%, the Dose (Mus musculus [4]) was 1.03% and the Dose/g (Mus musculus [2]) was 6.26%. The Dose/g (Mus musculus [3]) was 2.56%.
O[C@H]1Cc2cccc([125I])c2C[C@@H]1N1CCC(c2ccccc2)CC1 gave a Dose (Mus musculus [4]) of 0.06%.
OC1CCCCC1N1CCC(c2ccccc2)CC1 (stereo unspecified) was tested, and the Dose/g (Mus musculus [1]; tested as the 3H-labelled form) was 0.1%, the Dose/g (Mus musculus [2]; tested as the 3H-labelled form) was 0.4% and the Dose/g (Mus musculus [3]; tested as the 3H-labelled form) was 0.42%.

From ChEMBL document CHEMBL1124857, “A radiotracer for mapping cholinergic neurons of the brain” (1990)
